Published values from different studies.
Target: cAMP-dependent protein kinase catalytic subunit alpha (PRKACA, Homo sapiens, UniProt P17612)

Structure (SMILES)	read-out	mode	technique	concentration	endpoint	value
CCN(CC)CCNC(=O)c1c(C)[nH]c(/C=C2\C(=O)Nc3ccc(F)cc32)c1C	enzyme activity	inhibitor		0.3 µM	inhibition	11%
Cc1ccc(-n2nc(C(C)(C)C)cc2NC(=O)Nc2ccc(OCCN3CCOCC3)c3ccccc23)cc1	enzyme activity	inhibitor		10 µM	inhibition	6%
COc1cc(/C=C/C(=O)CC(=O)/C=C/c2ccc(O)c(OC)c2)ccc1O	enzyme activity	inhibitor		1 µM	activity vs control	94%
Oc1cccc(-c2nc(N3CCOCC3)c3oc4ncccc4c3n2)c1	enzyme activity	inhibitor		10 µM	remaining activity	100%
COc1cc(Nc2cnc(C#N)c(O[C@H](C)CN(C)C)n2)ncc1-c1cnn(C)c1	enzyme activity	inhibitor	radiometric	10 µM	remaining activity	78%
CN(C)C1CCN(CC#Cc2nn(C3CCCC3)c3nc(NCc4ccccc4)ncc23)C1 (stereo not shown)	enzyme activity	inhibitor	FRET	1 µM	inhibition	6%
Cc1cc(NC(=O)c2cccc(S(F)(F)(F)(F)F)c2)cc(-n2ccn3nc(-c4cccnc4)cc23)c1	cell-free assay		competition with immobilised ligand	1 µM	remaining binding	100%
CN1CC(Oc2cnc(C#N)cc2-c2ccn3nc(NC(=O)C4CC4)cc3c2)C1	enzyme activity	inhibitor		1 µM	inhibition	7%
O=C(Nc1cnn(-c2csc(C(=O)NC3COC3)c2)c1)Nc1c(F)cccc1Cl	enzyme activity	inhibitor		5 µM	remaining activity	108%
Cc1cnn2ncc(-c3ccnc(N(C)C)n3)c2c1	cell-free assay			1 µM	remaining signal	100%
Nc1nc(Nc2ccccc2)sc1C(=O)c1c(F)cccc1F	enzyme activity	inhibitor		10 µM	remaining activity	90%
O=C(CSc1nc2nccnc2c(=O)n1CCc1ccccc1)Nc1nccs1	enzyme activity	inhibitor		10 µM	inhibition	6%
CCN1CCC2(CC1)NC(=O)c1c(c3ccc(Cl)c(Cl)c3n1C)C2C#N (racemic)	thermal stability		DSF	10 µM	ΔTm	1.9 °C
CNc1cccc2cc(C(=O)Nc3ccc(C(=O)O)cc3)c(=O)[nH]c12	enzyme activity	inhibitor		10 µM	inhibition	-8.1%
COc1cc2ncnc(Nc3ccc(Oc4ccccc4)cc3C)c2cc1OC	enzyme activity	inhibitor		1 µM	inhibition	3%
Cc1cc(NC(=O)c2cccc3cc(-c4cccc5[nH]nc(N)c45)ccc23)ccc1F	enzyme activity	inhibitor		0.1 µM	activity vs control	100%
Cc1sc(C(=O)NC2COC2)cc1-n1cc(NC(=O)Nc2c(F)cccc2Cl)cn1	enzyme activity	inhibitor		10 µM	remaining activity	94.5%
CCCOc1ccc(OC)c(F)c1C(=O)c1ccc(C(=O)N[C@@H]2CNC[C@H]2NC(=O)c2ccc3[nH]ncc3c2)cc1	enzyme activity	inhibitor		10 µM	remaining activity	1%
Cc1ccc(C(=O)NCc2ccsc2)cc1C#Cc1cn(C(C)C)c2ncnc(N)c12	enzyme activity	inhibitor		1 µM	activity vs control	103%
Cn1cnc(Br)c1C1=CN(c2ncnc3[nH]cnc23)CCS1	enzyme activity	inhibitor	radiometric	2 µM	inhibition	90.2%
Cc1ccc(Nc2nccc(N(C)c3ccc4c(C)n(C)nc4c3)n2)cc1S(N)(=O)=O	enzyme activity	inhibitor		0.3 µM	inhibition	6%
COc1cc2ncnc(Nc3ccc(F)c(Cl)c3)c2cc1OCCCN1CCOCC1	cell-free assay			0.5 µM	remaining signal	96.3%

Structure (SMILES)	read-out	mode	technique	concentration	endpoint	value
CC(=O)C1=C(C)N(c2cccc(C(F)(F)F)c2)C(=O)N[C@@H]1c1ccc(C#N)nc1	cell-free assay		competition with immobilised ligand	1 µM	remaining binding	92.3%
Cn1c2c(c3ccc(Cl)c(Cl)c31)C(C#N)C1(CCCC1)NC2=O (stereo not shown)	thermal stability		DSF	10 µM	ΔTm	-0.6 °C
N[C@@H]1CCN(c2nccc(-c3cnn4ncccc34)n2)C1	cell-free assay			1 µM	remaining signal	96%
N#CCCc1ccc2c(c1)-c1[nH]c3ccc([N+](=O)[O-])cc3c1CC(=O)N2	cell-free assay			0.5 µM	remaining signal	87.6%
Cn1c2c(c3ccc(Cl)c(Cl)c31)C(C#N)C1(CCOCC1)NC2=O (stereo not shown)	thermal stability		DSF	10 µM	ΔTm	0.1 °C
FC(F)(F)Oc1cccc(-c2cnc3ccc(-c4ccncc4)nn23)c1	enzyme activity	inhibitor	radiometric	5 µM	activity vs control	106%
Cc1cc(-n2nc(Cc3cc(F)cc(C(F)(F)F)c3)nc2C)ccc1C(N)=O	cell-free assay		competition with immobilised ligand	1 µM	remaining binding	100%
CCCS(=O)(=O)Nc1ccc(F)c(C(=O)c2c[nH]c3ncc(-c4ccc(Cl)cc4)cc23)c1F	enzyme activity	inhibitor		1 µM	inhibition	< 10%
CCOc1cc(-c2nncn2C)ccc1Nc1ncc2cc(C)nc(NCC(C)(C)C)c2n1	enzyme activity	inhibitor	FRET	1 µM	inhibition	< 15%
CN(C)c1ncnc(-c2ccc3nc(Nc4cc(CN5CCN(C(=O)CC(F)(F)F)CC5)ccn4)[nH]c3c2)c1Cl	cell-free assay		competition with immobilised ligand	1 µM	remaining binding	100%
CC1(C)NC(=O)c2[nH]c3c(Cl)c(Cl)ccc3c2C1C#N (stereo not shown)	thermal stability		DSF	10 µM	ΔTm	1 °C
O=C1Nc2ccc(Cl)cc2C1=Cc1cc(Cl)c(O)c(Cl)c1	cell-free assay			0.5 µM	remaining signal	101%
Nc1ncnc2occ(-c3ccc(NC(=O)Nc4cc(C(F)(F)F)ccc4F)cc3)c12	enzyme activity	inhibitor		20 µM	remaining activity	12%
O=C(Nc1cccnn1)N1CCC(=Cc2cccc(Oc3ccc(C(F)(F)F)cn3)c2)CC1	cell-free assay		competition with immobilised ligand	1 µM	remaining binding	100%
Cn1c2c(c3ccc(Cl)c(Cl)c31)C(C#N)C(C)(C)NC2=O (stereo not shown)	thermal stability		DSF	10 µM	ΔTm	0.4 °C
CCCOc1ccc([C@H]2[C@H](C(=O)O)[C@@H](c3ccc4c(c3)OCO4)CN2CC(=O)Nc2c(CC)cccc2CC)cc1	cell-free assay		competition with immobilised ligand	1 µM	remaining binding	100%
CCN(CC)c1ccc(C2=NNC(=O)CC2C)cc1[N+](=O)[O-] (stereo not shown)	enzyme activity	inhibitor		10 µM	remaining activity	100%
CNCc1ccccc1-c1csc([C@@H](C)Nc2nc(C)nc3cc(OC)c(OC)cc23)c1	cell-free assay		competition with immobilised ligand	1 µM	remaining binding	100%
Cc1cnc(NC2CCOCC2)nc1-n1cnc(C(=O)NC(CN)c2cc(F)cc(Cl)c2)c1 (stereo not shown)	enzyme activity	inhibitor	radiometric	1 µM	remaining activity	45%
CCOC(=O)c1cc2cc(-c3cc(C(=O)NCc4ccc(C(=O)O)cc4)nn3C)ccc2[nH]1	cell-free assay		competition with immobilised ligand	0.1 µM	remaining binding	85%
CC(C)(C)c1nc(-c2cccc(NS(=O)(=O)c3c(F)cccc3F)c2F)c(-c2ccnc(N)n2)s1	enzyme activity	inhibitor	radiometric	1 µM	remaining activity	95%
